Results published in ChEMBL document CHEMBL4219260, “Investigation of chemical reactivity of 2-alkoxy-1,4-naphthoquinones and their anticancer activity” (Bioorg Med Chem Lett, 2018).

Key:
Assay type in all cases: functional, cell-based
[1] = tested on: COLO 205; assay: Antiproliferative activity against human COLO205 cells after 72 hrs by CellTiter-Glo assay; conditions: COLO 205, 72 h
Procedure, shortened: (§1)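 Cells from ATCC, checked mycoplasma-free by PCR, grown in RPMI with 10% FBS, 1% penicillin/streptomycin and 2 mM L-glutamine. Seeded and incubated 24 h, then exposed to 0.3, 1, 3 and 10 μM for 72 h. Viability was read by CellTiter-Glo relative to 0.1% DMSO vehicle. IC50 came from standard curve analysis, with doxorubicin as positive control. Three independent experiments, each in triplicate.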

[2] = tested on: T47D; assay: Antiproliferative activity against human T47D cells after 72 hrs by CellTiter-Glo assay; procedure, shortened: as §1
[3] = tested on: K562; assay: Antiproliferative activity against human K562 cells after 72 hrs by CellTiter-Glo assay; conditions: K562, 72 h; procedure, shortened: as §1

IC50 [1] [nM] | IC50 [2] [nM] | IC50 [3] [nM] | SMILES
> 10000 | > 10000 | > 10000 | O=C1C(O)=CC(=O)c2c(O)cccc21
> 10000 | > 10000 | > 10000 | COC1=CC(=O)c2cccc(O)c2C1=O
700 | 1700 | 900 | NC(=O)COC1=CC(=O)c2c(O)cccc2C1=O
> 10000 | > 10000 | > 10000 | COC(=O)COC1=CC(=O)c2ccccc2C1=O
> 10000 | > 10000 | > 10000 | COC1=CC(=O)c2c(OC)cccc2C1=O
> 10000 | > 10000 | > 10000 | O=C(O)COC1=CC(=O)c2c(O)cccc2C1=O
1700 | 1000 | 1200 | CN(C)C(=O)COC1=CC(=O)c2c(O)cccc2C1=O
1900 | 2200 | 1300 | COC(=O)COC1=CC(=O)c2c(O)cccc2C1=O
2300 | 2000 | 1400 | COC1=CC(=O)c2c(O)cccc2C1=O
> 10000 | > 10000 | > 10000 | O=C1C=C(O)C(=O)c2c(O)cccc21
